# Source: PubChem BioAssay
# Compounds with a hit are over-represented: about 1.6% of the library has one in this group of screens.
# HDAC3 inh – HDAC3 deacetylase inhibitors, primary screen, biochemical, fluorescence, cell-free homogeneous; Histone deacetylase 3 (Homo sapiens), O15379; recombinant HDAC3, fluorogenic peptide/trypsin coupled; inhibition, % at 8.3 µM; 320,000 compounds, 0.15% hits; AID 2718, 2010; in the data active = inhibition above about 26%, passing the limit was not always enough; inconclusive = no clear call, values can overlap the other calls
# JMJD2C inh – inhibitors of GASC-1 histone demethylase, primary screen, biochemical, fluorescence, DELFIA europium. Lysine-specific demethylase 4C (Homo sapiens), Q9H3R0. GST-JMJD2C(1-420) H3K9me3 demethylation. inhibition, % at 2.35 µM. 330,000 compounds, 0.069% hits. AID 2099, 2009;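 active = more than half of a compound's replicate wells show inhibition beyond 50%, single wells judged on their own value; inconclusive = some, but no more than half, of replicates pass 50% inhibition; inactive = no replicate passes 50% inhibition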;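 also: signal counts dimethyl H3K9 product captured on neutravidin plate; 0% = median of DMSO wells and 100% = 0.3 times that DMSO median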
# LANA-H2B inh – blockers of LANA interaction with H2A/H2B – biochemical, FP readout, HTS, primary screen; 320,000 compounds, 0.6% hits; cell-free LANA-H2A/H2B peptide, fluorescence polarization; inhibition, % (no concentration beside the values); AID 2629, 2010; in the data active = inhibition mostly above about 10%, no sharp cut-off; inactive = mostly below about 6.7%
# Arr AP2 block – inhibitors of beta-arrestin/AP2 binding, primary screen, biochemical, GPCR trafficking, flow cytometry; beta-arrestin 1 C-terminal peptide binding to AP2 beta2-adaptin appendage (human); FITC-arrestin peptide / GST-AP2 beads; AP2 beta2 appendage carries R879A mutation; inhibition, % at 10 µM; 340,000 compounds, 0.31% hits;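 active = inhibition above a set limit, near 3 SD of compounds lacking own fluorescence, cut at about 54% in these data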;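 also: plate controls were DMSO wells for no effect and 5 µM unlabelled arrestin peptide for full effect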
#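 System: GST-AP2 R879A glutathione beads; medium: PBS, Tween 20 0.05%, BSA 0.1%; reagent: fluorescein-tagged arrestin peptide at 50 nM final; schedule: pre-incubation 12 min, peptide binding 1 h, room temperature; detection: flow cytometry, FL1 (488/535 nm); read-out: inhibition as reduced fluorescein signal on beads, percent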
# T cell modulator – modulators of CD8 T cell-vesicle binding, primary screen, mouse 2C CD8+ T cells, flow cytometry; AID 2052, 2009; 330,000 compounds, 0.068% hits; response (vesicle binding), % at 7 µM; 2C CD8+ T cell-vesicle binding; hits give low values;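 active = response, share of CD8 T cells binding vesicles, and their 90th percentile fluorescence all below set limits, cut at about 80% in these data, passing the limit was not always enough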;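 also: values below 100% mean blocked vesicle binding to the CD8+ T cells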
#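 Test system: purified 2C TCR transgenic mouse naive CD8+ T cells. Probe or stimulus: QL9-peptide-loaded Drosophila micro-vesicles bearing Ld, ICAM-1 and B7-1. Incubation: binding step 1.5 h, 37 °C, antibody labelling 20 min, ice. Measured by: flow cytometry of vesicle-bound cells.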
# Pemphigus Ab inh – inhibitors of pemphigus antibody binding to DSG3, primary screen, biochemical, bead-based, flow cytometry, scFv-GFP | DSG3-coupled beads, scFv-anti-DSG3-GFP binding; hits give low values | binding (percent of control), % at 10 µM | 310,000 compounds, 0.48% hits;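 active = binding more than 3 SD below its plate's average and above zero; inconclusive = below that plate limit but binding exactly zero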;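 also: hits lower antibody fragment binding to DSG3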
# Target sequence (P32926 whole entry, looked up, the tested form may be a part): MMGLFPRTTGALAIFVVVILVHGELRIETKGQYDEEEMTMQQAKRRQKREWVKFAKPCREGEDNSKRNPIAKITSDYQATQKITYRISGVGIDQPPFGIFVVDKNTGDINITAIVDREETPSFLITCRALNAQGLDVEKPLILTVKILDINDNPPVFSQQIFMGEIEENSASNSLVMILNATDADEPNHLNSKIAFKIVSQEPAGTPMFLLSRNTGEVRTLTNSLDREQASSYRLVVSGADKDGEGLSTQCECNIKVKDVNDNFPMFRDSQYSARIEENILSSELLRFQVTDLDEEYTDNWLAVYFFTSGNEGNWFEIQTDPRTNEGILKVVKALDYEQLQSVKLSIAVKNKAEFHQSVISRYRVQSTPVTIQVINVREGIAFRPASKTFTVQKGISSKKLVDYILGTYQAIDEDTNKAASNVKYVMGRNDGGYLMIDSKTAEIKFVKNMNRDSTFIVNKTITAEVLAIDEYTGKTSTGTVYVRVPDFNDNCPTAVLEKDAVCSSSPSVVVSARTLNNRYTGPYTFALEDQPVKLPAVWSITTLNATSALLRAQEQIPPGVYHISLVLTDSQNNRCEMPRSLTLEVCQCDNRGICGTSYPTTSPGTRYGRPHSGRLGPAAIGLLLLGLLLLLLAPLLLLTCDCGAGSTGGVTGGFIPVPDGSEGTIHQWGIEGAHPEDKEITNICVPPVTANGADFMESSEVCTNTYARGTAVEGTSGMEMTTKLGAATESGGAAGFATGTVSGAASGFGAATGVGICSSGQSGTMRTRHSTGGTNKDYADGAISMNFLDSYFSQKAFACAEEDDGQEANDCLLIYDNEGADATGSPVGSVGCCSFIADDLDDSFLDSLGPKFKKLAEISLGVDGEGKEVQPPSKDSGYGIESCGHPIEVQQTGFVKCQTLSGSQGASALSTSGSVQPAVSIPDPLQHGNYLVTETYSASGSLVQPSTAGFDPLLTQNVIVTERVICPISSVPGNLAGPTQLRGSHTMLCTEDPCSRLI
# * hit, by the source's call; i = inactive; u = inconclusive; x = no result given; + = active, no number.
SMILES,HDAC3 inh,JMJD2C inh,LANA-H2B inh,Arr AP2 block,T cell modulator,Pemphigus Ab inh
COCCNC(=O)C(=O)NNC(=O)COc1ccc(OC)cc1,0,-3,20*,4,176,85
COc1ccc(CCNC(=O)c2coc(=O)c(Br)c2)cc1,1,19,3,x,702,x
COc1ccc(OCC(=O)Nc2ccc(OC)c(S(=O)(=O)N3CCCCC3)c2)cc1,4,-5,8,-2,480,101
C/C(=N\NC(=O)Cn1cc([N+](=O)[O-])cn1)c1ccco1,-5,-9,-6,5,0.0*,110
O=C(C1CCCN(CCCc2ccccc2)C1)N1CCCCCC1 (stereo not drawn),4,-8,-2,20,374,x
CN(C)/C(=N\S(=O)(=O)c1ccccc1)c1ccc(F)cc1,1,4,16*,6,430,109
COc1ccc(-c2cc(C(=O)OCC(=O)NC3CC3)c3ccccc3n2)cc1,1,6,0,4,592,90
N#Cc1ccc2c(=O)n(-c3ccccc3)sc2c1,x,x,x,x,x,68*
C[C@H](CO)N1C[C@H](C)[C@H](CN(C)C(=O)NC2CCCCC2)Oc2cc(-c3cccnc3)ccc2S1(=O)=O,x,x,x,x,x,109
COc1ccccc1C1C(C#N)=C(N)Oc2c1oc(CO)cc2=O (stereo not drawn),13,-6,12*,11,709,106
COc1ccc(NC(=O)c2cccc([N+](=O)[O-])c2)cc1,3,12,-5,-6,236,103
COc1ccc(C(=O)COC(=O)c2cc(C)no2)c(OC)c1,1,-4,7,25,628,107
COc1cc(C(=O)O/N=C2/C=C(C)C(=O)C=C2C)cc(OC)c1OC,35*,9,2,-3,405,91
COc1cc(/C=C2\SC(=S)N(NC(=O)c3cccnc3)C2=O)ccc1O,16,0,-2,2,432,98
O=C(CSc1nccc(=O)[nH]1)Nc1ccc(Oc2ccccc2)cc1,1,-3,1,15,234,96
Cc1nc(NC(=O)/C=C/c2ccccc2)sc1C(=O)Nc1ccccc1Cl,-6,1,5,7,715,78*
CCOc1nc(Nc2ccccc2F)nc(OCC)n1,0,-3,4,30,327,114
Cc1ccc(NC(=O)c2c3c(nc4ccccc24)CCC3)cc1S(=O)(=O)N(C)C,-2,4,-5,17,202,45*
N#Cc1nc(-c2ccc(OCc3ccccc3)cc2)oc1N1CCC(C(N)=O)CC1,-1,3,2,10,398,66*
CCOc1ccc(NC(=O)CCC(=O)NNC(=O)COc2ccc(C)cc2)cc1,-3,-37,5,-2,123,84*
Cc1ccc(S(=O)(=O)N2CCN(C(=O)COC(=O)COc3ccc(Cl)cc3C)CC2)c(C)c1,x,x,x,-9,x,100
O=C(CCC(=O)N1CCOCC1)NCc1cccc(C(F)(F)F)c1,3,-7,22*,-14,190,98
Cn1c(SCc2ccc(F)cc2)nnc1-c1cnccn1,4,-5,3,8,270,76*
FC(F)Sc1ccc(NC(=S)N2CCN(c3ccccn3)CC2)cc1,x,-20,x,-1,x,96
CCCCN1C(=O)C(CC(=O)NC(c2ccccc2)c2ccccc2)CC(C(=O)N(C(C)C)C(C)C)=C1C (stereo not drawn),x,x,x,x,x,98
SMILES,HDAC3 inh,JMJD2C inh,LANA-H2B inh,Arr AP2 block,T cell modulator,Pemphigus Ab inh
CC(C)c1ccccc1NS(=O)(=O)N(C)C,-8,6,1,-1,171,49*
COc1ccc(NC(=O)NC2CCCCCCC2)cc1,1,10,-2,1,69*,101
CN1CCN(C(c2ccccc2)c2ccccc2)CC1,7,x,0,-3,165,80
COC(=O)c1cc(OC)nc(OC)c1,-1,-20,25*,-3,166,x
Cc1ccc(S(=O)(=O)c2nc(-c3ccccc3F)oc2N2CC(C)OC(C)C2)cc1 (stereo not drawn),5,-3,59*,11,309,x
COc1ccc(C2CC(=O)N3CN(c4ccc(C)c(Cl)c4)CSC3=C2C#N)cc1OC (stereo not drawn),43*,2,-4,-5,653,94
COc1ccccc1NC(=O)C(C)OC(=O)C1COc2ccccc2O1 (stereo not drawn),0,-6,21*,-28,417,96
CCc1ccccc1NC(=O)CSc1nnc(C2CC2)n1CC1CCCO1 (stereo not drawn),0,-5,19*,-34,i,109
COc1cc2c(cc1OC)C(c1ccccc1[N+](=O)[O-])N(C(C)=O)CC2 (stereo not drawn),14,2,2,3,344,116
O=C(NNC1=C(C(=O)C(F)(F)F)CCC1)c1ccccc1O,21,-10,3,0,222,113
C[C@H](CO)N1C[C@H](C)[C@@H](CN(C)S(=O)(=O)c2ccccc2)Oc2ccc(NC(=O)CCC(F)(F)F)cc2C1=O,2,x,28*,-4,455,x
CN1CCCN(C(c2ccccc2)c2ccc(Cl)cc2)CC1 (stereo not drawn),x,-7,29*,6,536,94
Cc1ccc(S(=O)(=O)n2c([N+](=O)[O-])cnc2C)cc1C,-1,3,12*,11,290,84
CCCC(=O)Nc1nn(CCC)c2nc3ccccc3cc12,0,2,15*,12,528,102
CCN(Cc1nc(-c2ccccc2)no1)C(=O)c1ccoc1C,0,2,2,-1,306,107
Cc1nc(C)c(C(=O)OCC(=O)NCCc2ccc(F)cc2)s1,x,x,x,22,x,100
Cc1cc(O)c(-c2cc(C(=O)NCc3ccc4c(c3)OCO4)[nH]n2)cc1C,6,-12,-1,9,267,82*
O=C(N/N=C/C=C\c1cccc([N+](=O)[O-])c1)c1ccccn1,-6,-9,61*,5,196,99
Cc1ccc(S(=O)(=O)N(Cc2cc3cc4c(cc3[nH]c2=O)OCCO4)CC2CCCO2)cc1 (stereo not drawn),-3,i,-2,-6,608,82*
